From PubChem
Shown are actives, neighbours in structure and some others; about 2.5% of the full set was active somewhere.
OX1R antag-1 – human HCRTR1 antagonism; O43613; CHO/OX1R cells, Fluo-8 calcium fluorescence, orexin A; inhibition, % at 5 µM; actives 0.43% (n = 330,000); AID 434989;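 active means inhibition above its plate's threshold, mean inhibition of all tested compounds on the plate plus 3 SD, cut at about 37% in these data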
Target sequence (O43613 whole entry, looked up): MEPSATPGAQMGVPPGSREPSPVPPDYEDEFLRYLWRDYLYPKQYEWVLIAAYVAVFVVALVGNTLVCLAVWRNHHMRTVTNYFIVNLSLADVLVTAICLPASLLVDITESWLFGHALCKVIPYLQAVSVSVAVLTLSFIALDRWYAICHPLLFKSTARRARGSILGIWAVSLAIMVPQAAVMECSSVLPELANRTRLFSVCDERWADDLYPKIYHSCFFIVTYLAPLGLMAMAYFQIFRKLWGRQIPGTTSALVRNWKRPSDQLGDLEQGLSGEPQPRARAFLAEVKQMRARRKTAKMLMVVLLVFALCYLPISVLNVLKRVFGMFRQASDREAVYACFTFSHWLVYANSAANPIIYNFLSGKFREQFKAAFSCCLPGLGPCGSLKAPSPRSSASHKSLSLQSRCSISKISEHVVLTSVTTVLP
OX1R antag-2 – blocks the human orexin 1 receptor | inhibition, % at 6.6 µM | actives 1.8% (n = 330,000) | OX1R-expressing cells, FRET antagonist read-out | O43613; in the data active means inhibition mostly above about 38%, no sharp cut-off; inactive means mostly below about 40%
TRPN1 ag – agonists of zebrafish TRPN1 channel | activation, % at 3 µM | actives 0.18% (n = 220,000) | HEK293 zebrafish TRPN1-YFP, Fluo-8 calcium fluorescence; 100% = response to 87 µM carbachol | AID 1424;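 active means activation above its plate's cutoff, the mean activation of test wells on that plate plus 3 SD, cut at about 19% in these data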
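System: zebrafish TRPN1-YFP in HEK293 cells / Dosing: 3 µM single point / Timing: dye loading 1 h at 37 °C, then 30 min room temperature / Signal: Fluo-8 calcium fluorescence, excitation 470-495 nm, emission 515-575 nm / Read-out basis: percent activation from peak over basal fluorescence ratio, control-normalized / Control set: high carbachol 87 µM, low DMSO alone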
CHO parental Ca – signal in parental CHO cells, OX1R antagonist counter-screen; parental CHO-K1, ATP-induced calcium, Fluo-8 fluorescence; inhibition, % at 5.6 µM; actives 0.63% (n = 330,000); AID 463079;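 active means inhibition above that plate's mean sample inhibition plus 3 SD, cut at about 26% in these data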
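Material: Parental CHO cells | Reagent: ATP | Compound dosing: Single nominal dose of 5.6 µM per compound | Detection: Intracellular calcium via Fluo-8 no-wash fluorescent dye | Read-out: % inhibition of ATP-induced calcium mobilization | Benchmarks: Low control ATP plus DMSO, high control DMSO only | Replicates: Singlicate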
TRPML3 ag – agonists of human TRPML3 channel. Q8TDD5. HEK293 TRPML3-YFP, Fluo-8 calcium fluorescence; 100% = the carbachol control signal. activation, % at 3 µM. actives 0.29% (n = 220,000). AID 1448;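 active means activation above its plate's cutoff, the mean activation of the plate's test wells plus 3 SD, cut at about 12% in these data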
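system = HEK293 cells stably carrying human TRPML3-YFP | doses = one concentration, 3 µM nominal, 0.3% DMSO | timing = dye loading 1 h 37 °C then 30 min ambient, 125 s read | detection = Fluo-8 calcium dye fluorescence, ex 470-495, em 515-575 nm | benchmarks = high control carbachol 87 µM, low control DMSO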
OX1R HTRF confirm – confirmation of human orexin 1 receptor antagonists, HTRF format. shares compounds with OX1R antag-2. OX1R-expressing cells, HTRF antagonist assay. inhibition, % at 6.6 µM. actives 49% (n = 1,800). AID 492964; in the data active means inhibition above about 55%;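 further: CHO cells expressing OX1R stimulated with orexin A at about EC80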
CHO-K1 HTRF cnt – signal in parental CHO-K1 cells, OX1R antagonist counter-screen; shares compounds with OX1R antag-2; AID 493232; actives 48% (n = 1,800); inhibition, % at 6.6 µM; HTRF counterscreen; in the data active means inhibition above about 17%
Each line names hits and unclear results; the compound was inactive in the other large screens (follow-up assays come after a bar, where shown).

O=[N+]([O-])c1ccc(S(=O)(=O)N(CCCN2CCOCC2)Cc2cccs2)cc1	OX1R antag-2 86 | OX1R HTRF confirm inactive | CHO-K1 HTRF cnt 43
Clc1ccccc1C1CC(c2ccccc2)Nc2ncnn21 (stereo not given)	OX1R antag-2 79 | OX1R HTRF confirm inactive | CHO-K1 HTRF cnt inactive
Cc1[nH]c2ccccc2c1/C=N/NC(N)=S	none
O=c1c2c(-c3ccc([N+](=O)[O-])cc3)csc2nc2n1CCC2	OX1R antag-2 95 | OX1R HTRF confirm inactive | CHO-K1 HTRF cnt 48
CC(C)(C)C(=O)Nc1ccccc1C(=O)NCc1cccnc1	none
CC(=O)Cc1nsc(Nc2ccccc2)n1	none
Cc1ccc(-n2cccc2/C=C2/C(=N)N3C(=NC2=O)SN=C3S(C)(=O)=O)cc1	none
N#C/C(=C\c1ccc([N+](=O)[O-])cc1)c1ccccn1	OX1R antag-2 121 | OX1R HTRF confirm inactive | CHO-K1 HTRF cnt 51
CC[N+](CC)(CC)CCOc1ccc(/C=C/c2ccccc2)cc1	none (no result: TRPN1 ag, TRPML3 ag)
N#C/C(=N/Nc1ccc([N+](=O)[O-])cc1)C(=N)N1CCCCC1	none (no result: OX1R antag-1, OX1R antag-2, CHO parental Ca)
c1cncc(-c2nc(NCC3COc4ccccc4O3)c3ccccc3n2)c1 (stereo not given)	OX1R antag-2 95 | OX1R HTRF confirm 56 | CHO-K1 HTRF cnt inactive
COc1ccc(/C=N/NC(=O)c2cc(C)on2)c2ccccc12	OX1R antag-2 87 | OX1R HTRF confirm 65 | CHO-K1 HTRF cnt inactive
CCn1cc(CN(C)C(=O)/C=C/c2ccc([N+](=O)[O-])cc2)c(C)n1	OX1R antag-2 92 | OX1R HTRF confirm inactive | CHO-K1 HTRF cnt 35
Cc1ccc(NC(=O)CSc2nnc(-c3ccco3)o2)cc1	OX1R antag-2 99 | OX1R HTRF confirm inactive | CHO-K1 HTRF cnt inactive
O=C(OCC#CCSc1nnc(-c2ccc([N+](=O)[O-])cc2)o1)c1cccs1	OX1R antag-2 87 | OX1R HTRF confirm inactive | CHO-K1 HTRF cnt 30
C=CCn1c(=N)c(C#N)cc2c(=O)n3ccccc3nc21	OX1R antag-2 102 | OX1R HTRF confirm 55 | CHO-K1 HTRF cnt 78
Cn1cnc([N+](=O)[O-])c1Oc1cccc2ccccc12	OX1R antag-2 85 | OX1R HTRF confirm inactive | CHO-K1 HTRF cnt inactive
N#C/C(=C\c1ccncc1)c1nc2ccccc2c(=O)[nH]1	none
CC(=O)c1ccc(OCC(O)COc2ccc(C(C)=O)cc2)cc1	none
Cn1cnnc1Sc1ccc(C(=O)OCC(=O)NCC(F)(F)F)cc1[N+](=O)[O-]	OX1R antag-2 78 | OX1R HTRF confirm inactive | CHO-K1 HTRF cnt 43
CC(C)(C)NC(=O)CSc1nc2cccnc2n1C1CCCCC1	none (no result: TRPN1 ag, TRPML3 ag)
O=C(NCc1cccnc1)C1CCCN(S(=O)(=O)c2cccc3nsnc23)C1 (stereo not given)	OX1R antag-2 89 | OX1R HTRF confirm inactive | CHO-K1 HTRF cnt 32
COc1ccc(-c2nn3c(-c4ccc(F)cc4)nnc3s2)cc1	none
Cc1ccc(C(=O)N(CC(=O)NC2CCCC2)c2ccccc2C)s1	none
Cc1c(C#N)c(O)n(CCO)c(=O)c1N=Nc1ccc(S(N)(=O)=O)cc1	OX1R antag-2 161 | OX1R HTRF confirm 64 | CHO-K1 HTRF cnt 83
Cc1oc2ccc(O)cc2c1C(=O)c1ccc(F)cc1	none (no result: TRPN1 ag, TRPML3 ag)
COc1ccc(OC)c(NC(=O)CSCc2cnn(-c3ccccc3)c2-n2cccc2)c1	OX1R antag-2 78 | OX1R HTRF confirm 77 | CHO-K1 HTRF cnt inactive
NC(=O)c1cc(N)ccc1N1CCCC1	OX1R antag-2 87 | OX1R HTRF confirm inactive | CHO-K1 HTRF cnt 19
CC(NC(=O)C1CCCN(S(=O)(=O)N2CCOCC2)C1)c1ccccc1 (stereo not given)	none (no result: TRPN1 ag, TRPML3 ag)
CN(C)S(=O)(=O)c1cccc2c1C(=O)c1ccccc1C2=O	OX1R antag-2 105 | OX1R HTRF confirm inactive | CHO-K1 HTRF cnt inactive
COc1cc(/C=N/NC(=O)c2sc(N)c(C#N)c2C)cc(Br)c1O	OX1R antag-2 82 | OX1R HTRF confirm inactive | CHO-K1 HTRF cnt inactive
O=C(Nc1ccc(F)cc1F)C1CCCN1S(=O)(=O)c1cccc2nsnc12 (stereo not given)	OX1R antag-2 77 (no result: TRPN1 ag, TRPML3 ag) | OX1R HTRF confirm 59 | CHO-K1 HTRF cnt 27
CN(Cc1ccccc1)C(=O)c1nn2cccnc2c1Cl	none
O=C(Nc1ccc2nc3ccccc3nc2c1)c1ccccc1	OX1R antag-2 86 | OX1R HTRF confirm 93 | CHO-K1 HTRF cnt inactive
Cc1ccc(S(=O)(=O)NCCOc2nc(N(C)C)nc(N(C)C)n2)cc1	OX1R antag-2 90 | OX1R HTRF confirm 64 | CHO-K1 HTRF cnt inactive
Cc1nc(SCC(=O)NCCN2C(=O)CSC2=O)nc(C)c1C	none (no result: TRPN1 ag, TRPML3 ag)
O=C(N/N=C/c1ccsc1)c1ccc2ccccc2n1	none (no result: OX1R antag-1)
Nc1c(Cl)ncnc1N/N=C/c1cccnc1	OX1R antag-2 84 | OX1R HTRF confirm inactive | CHO-K1 HTRF cnt 31
CCCCN(C)Cc1c(O)ccc2c(-c3ccccc3)cc(=O)oc12	OX1R antag-2 85 | OX1R HTRF confirm inactive | CHO-K1 HTRF cnt inactive
COC(=O)c1c(NC(=O)c2cnccn2)sc2c1CCC2	none
Cc1ccc(C)c(S(=O)(=O)N2CCN(C(=O)[C@H](Cc3ccccc3)NC(=O)c3ccco3)CC2)c1	none (no result: TRPN1 ag, TRPML3 ag)
CC(=O)OCCNc1cc(SC(C)C)c2nonc2c1[N+](=O)[O-]	OX1R antag-2 104 | OX1R HTRF confirm inactive | CHO-K1 HTRF cnt 72
O=C(O)C1CCCCN1S(=O)(=O)c1cccc2nsnc12 (stereo not given)	none
CSCCC(NC(=O)c1ccc([N+](=O)[O-])cc1Cl)C(=O)OCC(=O)NC1CCCC(C)C1C (stereo not given)	none
CN(C)CCC1CCN(c2cc(C#N)c(C#N)cc2[N+](=O)[O-])CC1	OX1R antag-2 118 | OX1R HTRF confirm inactive | CHO-K1 HTRF cnt 54
O=C(O)CCC(=O)Nc1ccc(-n2ccc(C(F)(F)F)n2)cc1	none
Cc1cc(C)nc(N/N=C/c2cc(Br)ccc2O)n1	none
CCN(CCCNC(=O)C1CCN(S(=O)(=O)c2cccc3nonc23)CC1)Cc1ccccc1	OX1R antag-2 92 | OX1R HTRF confirm inactive | CHO-K1 HTRF cnt 44
Cn1nnc(NC(=O)c2ccc([N+](=O)[O-])cc2Cl)n1	OX1R antag-2 94 | OX1R HTRF confirm 66 | CHO-K1 HTRF cnt 53
Cc1ccc2c(c1)[nH]c1c(=O)n(Cc3ccco3)cnc12	none
